Data from ChEMBL document CHEMBL4422636, “Investigation of the structural requirements for N-methyl-D-aspartate receptor positive and negative allosteric modulators based on 2-naphthoic acid” (Eur J Med Chem, 2019).
Activity calls are given as the source filed them. The calls are words filed in the database; no cut-off is given here.

How the values were obtained:
[1] = Solubility of the compound at 100 uM; assay type: physicochemical
Procedure, shortened: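 Compounds were inspected for visible precipitation at the concentrations used in the oocyte assays.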

[2] = target: Glutamate receptor ionotropic, NMDA 2D (Rattus norvegicus) (UniProt Q62645); test: Agonist activity at rat GluN2D expressed in Xenopus laevis oocytes assessed as effect on current response at holding potential -60 mV by two-electrode voltage clamp method relative to L-glutamate/glycine; assay type: cell-based
Procedure, shortened: (§1)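 GluN1a with one GluN2 subunit; RNAs mixed 1:1–3 molar, 15–30 ng total injected into Xenopus oocytes, which were held in ND-96 at 17°C for 1–5 days. TEVC at −60 mV in 116 mM NaCl, 2 mM KCl, 0.3 mM BaCl2, 5 mM HEPES, pH 7.4. […] Reported as % of agonist-alone response, mean ± s.e.m., n≥4.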

[3] = target: Glutamate receptor ionotropic, NMDA 2D (Rattus norvegicus) (UniProt Q62645); test: Allosteric modulation of rat GluN2D expressed in Xenopus laevis oocytes assessed as L-glutamate/glycine-induced current response at 100 uM at holding potential -60 mV by two-electrode voltage clamp method relative to L-glutamate/glycine; assay type: cell-based; procedure, shortened: as §1
[4] = target: Glutamate receptor ionotropic, NMDA 2A (Rattus norvegicus) (UniProt Q00959); test: Agonist activity at rat GluN2A expressed in Xenopus laevis oocytes assessed effect on current response at holding potential -60 mV by two-electrode voltage clamp method relative to L-glutamate/glycine; assay type: cell-based; procedure, shortened: as §1
[5] = target: Glutamate receptor ionotropic, NMDA 2C (Rattus norvegicus) (UniProt Q00961); test: Agonist activity at rat GluN2C expressed in Xenopus laevis oocytes assessed effect on current response at holding potential -60 mV by two-electrode voltage clamp method relative to L-glutamate/glycine; assay type: cell-based; procedure, shortened: as §1
[6] = target: Glutamate receptor ionotropic, NMDA 2B (Rattus norvegicus) (UniProt Q00960); test: Allosteric modulation of rat GluN2B expressed in Xenopus laevis oocytes assessed as L-glutamate/glycine-induced current response at 100 uM at holding potential -60 mV by two-electrode voltage clamp method relative to L-glutamate/glycine; assay type: cell-based; procedure, shortened: as §1
[7] = target: Glutamate receptor ionotropic, NMDA 2A (Rattus norvegicus) (UniProt Q00959); test: Allosteric modulation of rat GluN2A expressed in Xenopus laevis oocytes assessed as L-glutamate/glycine-induced current response at 100 uM at holding potential -60 mV by two-electrode voltage clamp method relative to L-glutamate/glycine; assay type: cell-based; procedure, shortened: as §1
[8] = target: Glutamate receptor ionotropic, NMDA 2C (Rattus norvegicus) (UniProt Q00961); test: Allosteric modulation of rat GluN2C expressed in Xenopus laevis oocytes assessed as L-glutamate/glycine-induced current response at 100 uM at holding potential -60 mV by two-electrode voltage clamp method relative to L-glutamate/glycine; assay type: cell-based; procedure, shortened: as §1
[9] = target: Glutamate receptor ionotropic, NMDA 2B (Rattus norvegicus) (UniProt Q00960); test: Agonist activity at rat GluN2B expressed in Xenopus laevis oocytes assessed as effect on current response at holding potential -60 mV by two-electrode voltage clamp method relative to L-glutamate/glycine; assay type: cell-based; procedure, shortened: as §1

Sequence of Glutamate receptor ionotropic, NMDA 2C (Rattus norvegicus) (Q00961 20-1237 limits assumed): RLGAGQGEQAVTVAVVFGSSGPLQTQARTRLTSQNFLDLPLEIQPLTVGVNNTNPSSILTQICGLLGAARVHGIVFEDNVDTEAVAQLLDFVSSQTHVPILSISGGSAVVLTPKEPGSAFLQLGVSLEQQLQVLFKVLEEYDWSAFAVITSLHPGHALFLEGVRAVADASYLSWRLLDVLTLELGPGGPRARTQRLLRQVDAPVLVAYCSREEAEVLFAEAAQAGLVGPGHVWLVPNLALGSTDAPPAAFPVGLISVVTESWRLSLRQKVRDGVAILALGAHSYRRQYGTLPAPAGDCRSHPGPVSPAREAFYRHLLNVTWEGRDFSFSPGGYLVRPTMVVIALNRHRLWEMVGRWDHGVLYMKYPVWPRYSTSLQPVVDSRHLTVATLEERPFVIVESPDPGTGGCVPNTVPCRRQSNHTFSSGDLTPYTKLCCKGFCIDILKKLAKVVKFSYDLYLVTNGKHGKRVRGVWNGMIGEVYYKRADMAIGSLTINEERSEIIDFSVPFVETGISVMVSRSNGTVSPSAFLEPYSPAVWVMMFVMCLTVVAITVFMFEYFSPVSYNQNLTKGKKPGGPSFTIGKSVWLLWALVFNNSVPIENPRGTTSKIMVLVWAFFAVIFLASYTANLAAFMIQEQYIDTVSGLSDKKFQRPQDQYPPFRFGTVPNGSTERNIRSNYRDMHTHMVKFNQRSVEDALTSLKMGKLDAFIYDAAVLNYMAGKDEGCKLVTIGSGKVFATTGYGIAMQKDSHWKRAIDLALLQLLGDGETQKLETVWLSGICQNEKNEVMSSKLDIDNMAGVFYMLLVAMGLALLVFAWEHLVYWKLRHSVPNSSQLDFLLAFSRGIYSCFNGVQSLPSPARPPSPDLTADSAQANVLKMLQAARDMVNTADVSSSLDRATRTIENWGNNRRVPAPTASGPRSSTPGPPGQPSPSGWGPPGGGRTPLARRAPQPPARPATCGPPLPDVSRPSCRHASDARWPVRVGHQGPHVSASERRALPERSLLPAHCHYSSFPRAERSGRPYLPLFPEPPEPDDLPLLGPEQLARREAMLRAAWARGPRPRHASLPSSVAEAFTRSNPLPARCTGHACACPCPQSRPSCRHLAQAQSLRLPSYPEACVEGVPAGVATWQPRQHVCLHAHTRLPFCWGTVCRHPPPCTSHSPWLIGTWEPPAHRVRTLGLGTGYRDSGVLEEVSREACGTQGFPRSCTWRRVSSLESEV
Sequence of Glutamate receptor ionotropic, NMDA 2D (Rattus norvegicus) (Q62645 whole entry): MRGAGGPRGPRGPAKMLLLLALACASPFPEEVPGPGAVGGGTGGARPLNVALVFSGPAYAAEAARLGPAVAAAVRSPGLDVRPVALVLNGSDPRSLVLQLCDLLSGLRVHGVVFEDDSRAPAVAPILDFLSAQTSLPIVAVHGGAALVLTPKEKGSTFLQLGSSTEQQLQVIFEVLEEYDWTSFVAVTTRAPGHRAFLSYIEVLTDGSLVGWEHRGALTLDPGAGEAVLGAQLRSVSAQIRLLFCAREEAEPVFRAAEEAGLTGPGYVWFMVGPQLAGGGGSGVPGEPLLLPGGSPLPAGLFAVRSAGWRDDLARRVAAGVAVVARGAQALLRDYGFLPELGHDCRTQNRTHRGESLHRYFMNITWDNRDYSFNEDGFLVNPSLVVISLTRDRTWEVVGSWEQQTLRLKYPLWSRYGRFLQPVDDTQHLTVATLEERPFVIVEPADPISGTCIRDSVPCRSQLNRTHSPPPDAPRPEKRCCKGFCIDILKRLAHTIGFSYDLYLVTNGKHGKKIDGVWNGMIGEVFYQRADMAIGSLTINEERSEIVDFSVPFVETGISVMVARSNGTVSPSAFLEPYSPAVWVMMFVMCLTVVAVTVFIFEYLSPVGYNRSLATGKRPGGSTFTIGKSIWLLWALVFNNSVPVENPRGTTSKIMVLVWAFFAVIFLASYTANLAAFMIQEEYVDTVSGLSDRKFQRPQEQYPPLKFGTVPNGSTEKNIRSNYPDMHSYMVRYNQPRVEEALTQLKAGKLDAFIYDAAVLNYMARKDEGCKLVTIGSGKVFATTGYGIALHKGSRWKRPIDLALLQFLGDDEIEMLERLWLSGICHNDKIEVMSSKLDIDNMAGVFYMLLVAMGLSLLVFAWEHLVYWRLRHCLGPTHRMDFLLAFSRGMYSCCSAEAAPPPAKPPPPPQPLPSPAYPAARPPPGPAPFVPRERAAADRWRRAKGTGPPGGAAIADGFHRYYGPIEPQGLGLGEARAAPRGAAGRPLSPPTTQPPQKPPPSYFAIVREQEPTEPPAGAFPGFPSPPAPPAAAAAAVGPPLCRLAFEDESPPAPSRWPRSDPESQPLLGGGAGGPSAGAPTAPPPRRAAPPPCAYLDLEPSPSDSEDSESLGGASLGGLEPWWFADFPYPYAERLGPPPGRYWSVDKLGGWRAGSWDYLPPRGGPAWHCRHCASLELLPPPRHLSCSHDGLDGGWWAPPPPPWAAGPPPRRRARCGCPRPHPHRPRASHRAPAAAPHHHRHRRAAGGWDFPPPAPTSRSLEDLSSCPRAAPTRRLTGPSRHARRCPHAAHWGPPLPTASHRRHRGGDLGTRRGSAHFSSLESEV
Sequence of Glutamate receptor ionotropic, NMDA 2A (Rattus norvegicus) (Q00959 23-1464 limits assumed): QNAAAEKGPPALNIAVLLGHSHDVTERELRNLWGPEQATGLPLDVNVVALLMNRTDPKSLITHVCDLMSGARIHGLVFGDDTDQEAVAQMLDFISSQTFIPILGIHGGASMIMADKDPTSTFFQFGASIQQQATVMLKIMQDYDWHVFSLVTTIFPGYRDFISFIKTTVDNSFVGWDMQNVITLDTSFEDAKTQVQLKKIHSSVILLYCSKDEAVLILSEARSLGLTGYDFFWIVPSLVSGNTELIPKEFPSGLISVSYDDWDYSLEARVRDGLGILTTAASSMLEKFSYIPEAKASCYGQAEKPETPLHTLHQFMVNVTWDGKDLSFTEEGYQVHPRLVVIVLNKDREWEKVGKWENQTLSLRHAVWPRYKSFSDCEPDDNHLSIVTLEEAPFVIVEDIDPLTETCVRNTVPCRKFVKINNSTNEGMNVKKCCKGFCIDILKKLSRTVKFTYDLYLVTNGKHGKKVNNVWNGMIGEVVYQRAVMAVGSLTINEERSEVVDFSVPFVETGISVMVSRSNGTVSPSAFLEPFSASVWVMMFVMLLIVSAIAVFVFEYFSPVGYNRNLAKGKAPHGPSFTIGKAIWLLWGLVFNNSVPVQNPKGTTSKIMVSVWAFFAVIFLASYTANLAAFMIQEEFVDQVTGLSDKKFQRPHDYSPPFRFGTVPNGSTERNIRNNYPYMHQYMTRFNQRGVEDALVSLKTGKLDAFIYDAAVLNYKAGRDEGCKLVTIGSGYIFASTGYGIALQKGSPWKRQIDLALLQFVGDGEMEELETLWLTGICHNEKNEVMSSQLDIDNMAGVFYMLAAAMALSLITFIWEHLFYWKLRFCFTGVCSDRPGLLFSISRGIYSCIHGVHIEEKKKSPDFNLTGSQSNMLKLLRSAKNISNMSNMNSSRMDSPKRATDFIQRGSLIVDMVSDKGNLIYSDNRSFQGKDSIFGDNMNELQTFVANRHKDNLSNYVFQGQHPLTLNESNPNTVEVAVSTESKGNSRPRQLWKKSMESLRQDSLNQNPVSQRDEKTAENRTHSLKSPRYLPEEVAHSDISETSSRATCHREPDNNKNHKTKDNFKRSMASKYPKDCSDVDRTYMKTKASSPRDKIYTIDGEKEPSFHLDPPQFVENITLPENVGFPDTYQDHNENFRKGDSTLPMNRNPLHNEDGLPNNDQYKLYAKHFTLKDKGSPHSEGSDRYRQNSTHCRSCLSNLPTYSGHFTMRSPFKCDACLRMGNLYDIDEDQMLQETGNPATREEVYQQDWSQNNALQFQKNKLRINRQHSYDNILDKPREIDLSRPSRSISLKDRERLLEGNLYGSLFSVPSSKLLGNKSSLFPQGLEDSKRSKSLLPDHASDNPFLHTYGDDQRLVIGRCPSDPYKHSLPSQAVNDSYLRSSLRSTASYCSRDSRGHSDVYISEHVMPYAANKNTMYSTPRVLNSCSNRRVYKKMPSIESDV

Compound	solubility [1]	Activity [2]	Activity [3] [%]	Activity [4]	Activity [5]	Activity [6] [%]	Activity [7] [%]	Activity [8] [%]	Activity [9]
CC(C)CCCc1ccc2cc(C(=O)O)c(O)cc2c1	Soluble	inactive	301	inactive	inactive	309	178	357	inactive
CCCCCc1ccc2cc(CC(=O)O)ccc2c1	Soluble	inactive	37	inactive	inactive	67	67	60	inactive
O=C(O)c1cc2cc(CCc3ccccc3C(=O)O)ccc2cc1O	Soluble	–	80.7	–	–	85.2	91.8	94.1	–
O=C(O)c1cc2cc(CCc3ccccc3)ccc2cc1O	Soluble	–	32.1	–	–	54.3	71.4	46.8	–
CC(C)CCCc1ccc2cc(C(=O)O)c(C(=O)O)cc2c1	Soluble	inactive	24	inactive	inactive	88	92	47	inactive
CCCCCc1ccc2cc(C(=O)O)ccc2c1Br	Soluble	inactive	99	inactive	inactive	52	73	97	inactive
O=C(O)c1ccc(/C=C/c2ccc3cc(O)c(C(=O)O)cc3c2)cc1	Soluble	–	67	–	–	89	89.7	85.2	–
COc1ccccc1/C=C/c1ccc2cc(O)c(C(=O)O)cc2c1	Soluble	–	71	–	–	74	105	61.7	–
O=C(O)c1ccc2cc(C3CC3)ccc2c1	Soluble	inactive	94	inactive	inactive	97	97	97	inactive
O=C(O)c1ccc2cc(CCCCc3ccccc3)ccc2c1	Soluble	inactive	115	inactive	inactive	120	118	123	inactive
O=C(O)c1cccc(/C=C/c2ccc3cc(O)c(C(=O)O)cc3c2)c1	Soluble	–	61.4	–	–	70	90.3	76.8	–
O=C(O)c1ccc2cc(I)c3ccccc3c2c1	Soluble	inactive	47.7	inactive	inactive	101	109	65.9	inactive
COc1cccc(/C=C/c2ccc3cc(O)c(C(=O)O)cc3c2)c1	Soluble	–	29.9	–	–	24.9	52.4	30.8	–
O=C(O)c1cc2ccc(/C=C/c3ccccc3)cc2cc1C(=O)O	Soluble	–	38.6	–	–	66.7	55	37.1	–
CC(C)CCCc1ccc2cc(O)c(C(=O)O)cc2c1	Soluble	inactive	180	inactive	inactive	113	78	113	inactive
CC(C)CCCc1ccc2ccc(C(=O)O)cc2c1	Soluble	inactive	80	inactive	inactive	120	123	115	inactive
COc1ccc(/C=C/c2ccc3cc(O)c(C(=O)O)cc3c2)cc1	Soluble	–	39	–	–	36	42.7	39.6	–
O=C(O)c1cc2cc(/C=C/c3ccccc3)ccc2oc1=O	Soluble	–	119	–	–	92	95.1	114	–
O=C(O)c1ccc(CCc2ccc3cc(O)c(C(=O)O)cc3c2)cc1	Soluble	–	92.6	–	–	95.8	102	115	–
O=C(O)c1cc2cc(/C=C/c3ccccc3C(=O)O)ccc2cc1O	Soluble	–	103	–	–	84.5	92.1	83.7	–

The remaining lines, values ahead:

solubility [1]	Activity [2]	Activity [3] [%]	Activity [4]	Activity [5]	Activity [6] [%]	Activity [7] [%]	Activity [8] [%]	Activity [9]	Compound
Soluble	inactive	68	inactive	inactive	58	51	82	inactive	CCC/C=C/c1ccc2cc(C(=O)O)ccc2c1
Soluble	–	72	–	–	49	83	83	–	CC(C)COCc1ccc2cc(C(=O)O)ccc2c1
Soluble	inactive	97	inactive	inactive	97	107	105	inactive	CC(C/C=C/c1ccc2cc(C(=O)O)ccc2c1)C(=O)O (racemic)
Soluble	–	100	–	–	77	113	105	–	CC(C)CSCc1ccc2cc(C(=O)O)ccc2c1
Soluble	inactive	220	inactive	inactive	152	135	264	inactive	CC(C)C/C=C/c1ccc2cc(C(=O)O)ccc2c1
Soluble	inactive	110	inactive	inactive	99	104	125	inactive	CC(C)CC#Cc1ccc2cc(C(=O)O)ccc2c1
Soluble	inactive	107	inactive	inactive	85	110	98	inactive	CC(CCCc1ccc2cc(C(=O)O)ccc2c1)C(=O)O (racemic)
Soluble	inactive	71	inactive	inactive	64	60	96	inactive	CC(CCCc1ccc2cc(C(=O)O)ccc2c1)CC(=O)O (racemic)
Soluble	–	99	–	–	65	65	46	–	CC(C)CNC(=O)c1ccc2cc(C(=O)O)ccc2c1
Soluble	–	42	–	–	45	73	56	–	CC(C)C(=O)OCc1ccc2cc(C(=O)O)ccc2c1
Soluble	–	79	–	–	82	128	99	–	CC(C)CCC(=O)c1ccc2cc(C(=O)O)ccc2c1
Soluble	inactive	57	inactive	inactive	46	55	63	inactive	CCCCOc1ccc2cc(C(=O)O)ccc2c1
Soluble	–	169	–	–	179	159	144	–	CC(C)COC(=O)c1ccc2cc(C(=O)O)ccc2c1
